Results taken from ChEMBL document CHEMBL4715687, “A benzoxazole derivative as an inhibitor of anaerobic choline metabolism by human gut microbiota” (RSC Med Chem, 2020).
The source made the active and inactive calls. No cut-off for these calls is given here.

Experiments:
[1] = Metabolic stability in human intestinal S9 fraction assessed as parent compound remaining at 33 uM incubated for 2 hrs by LC/MS/MS analysis; assay type: ADME, subcellular, Intestine; details: read-out: Stabilty
How it was run: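 Mixed-gender human intestinal S9 (4 mg mL−1 stock) in 100 mM potassium phosphate pH 7.4 with NADPH cofactor, 6 mM MgCl2 and 1 mM EDTA. Compound at 33 μM final, in triplicate, 2 h at 37 °C. No-cofactor negative control. Supernatant diluted and percent intact compound quantified by LC-MS/MS.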

[2] = biological target: T1, Choline trimethylamine-lyase (Desulfovibrio alaskensis, UniProt Q30W70); assay: (§1) Inhibition of N-terminal His6-tagged Desulfovibrio desulfuricans G20 CutC encoding 52 residues assessed as reduction in acetaldehyde using choline as substrate in presence of NADH-dependent yeast alcohol dehydrogenase by UV-Vis absorbance based assay
T1 sequence (Q30W70 whole entry): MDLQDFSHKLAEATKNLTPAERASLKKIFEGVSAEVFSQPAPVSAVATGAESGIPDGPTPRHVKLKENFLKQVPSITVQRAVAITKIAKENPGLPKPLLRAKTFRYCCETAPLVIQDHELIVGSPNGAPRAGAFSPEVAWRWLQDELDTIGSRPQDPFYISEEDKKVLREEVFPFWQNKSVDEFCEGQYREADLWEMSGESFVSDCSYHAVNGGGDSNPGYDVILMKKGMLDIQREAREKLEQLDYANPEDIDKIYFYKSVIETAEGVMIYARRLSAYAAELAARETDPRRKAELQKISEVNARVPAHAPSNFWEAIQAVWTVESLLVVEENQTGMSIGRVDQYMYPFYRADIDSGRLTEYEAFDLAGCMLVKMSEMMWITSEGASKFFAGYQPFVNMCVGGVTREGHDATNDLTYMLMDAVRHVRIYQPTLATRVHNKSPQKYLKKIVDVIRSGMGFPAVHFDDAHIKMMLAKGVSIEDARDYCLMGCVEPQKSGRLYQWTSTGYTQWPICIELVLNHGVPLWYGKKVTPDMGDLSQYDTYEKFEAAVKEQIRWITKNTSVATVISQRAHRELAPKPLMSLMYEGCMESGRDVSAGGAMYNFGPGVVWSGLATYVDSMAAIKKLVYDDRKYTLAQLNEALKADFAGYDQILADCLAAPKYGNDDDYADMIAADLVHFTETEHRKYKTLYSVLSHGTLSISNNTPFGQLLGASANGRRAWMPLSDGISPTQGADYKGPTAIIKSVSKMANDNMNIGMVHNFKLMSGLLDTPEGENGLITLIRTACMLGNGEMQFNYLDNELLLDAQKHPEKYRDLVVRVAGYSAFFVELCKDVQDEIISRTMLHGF

[3] = Inhibition of CutC in Escherichia coli MS 200-1 assessed as reduction in d9-TMA formation using d9-choline chloride as substrate incubated for 4 hrs under anaerobic condition by LC-MS-MS analysis
[4] = biological target: T2, Choline trimethylamine-lyase (Desulfovibrio alaskensis) (UniProt Q30W70); assay: as §1
T2 sequence (whole entry): T1 sequence (Q30W70 whole entry)

[5] = Inhibition of CutC (unknown origin) in human feces assessed as reduction in TMA production using choline as substrate by LC-MS/MS analysis; assay type: tissue-based, Bacteria
[6] = test system: Bacteria; assay: Binding affinity to CutD (unknown origin) by CM5 sensor chip immobilization based surface plasmon resonance analysis
[7] = test system: Saccharomyces cerevisiae; assay: Effect on alcohol dehydrogenase activity in yeast at 5 to 50 uM in presence of NADH by colorimetric assay; details: dose 5-50 µM
[8] = test system: Escherichia coli; assay: Effect on d9-choline uptake in Escherichia coli MS 200-1 at 50 uM incubated for 15 mins by LC-MS/MS analysis; assay type: functional
[9] = test system: Bacteria; assay: Non-competitive inhibition of CutC (unknown origin) assessed as reduction in Vmax with constant Km using choline as substrate at 5 uM by Lineweaver-Burk plot based Michelis-Menten analysis
How it was run: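 D. desulfuricans G20 CutC (20 μM) activated by CutD (40 μM) with dithionite (150 μM) and SAM (200 μM), anaerobic, in 50 mM potassium phosphate pH 8.0 with 50 mM KCl for 1 h, then diluted 20-fold. Coupled to yeast ADH (0.4 μM) with NADH (200 μM). Choline varied, inhibitor absent or at 5 μM. A340 read every 20 s for 10 min. Kinetics by Michaelis–Menten and Lineweaver–Burk plots, n = 3.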

[10] = test system: Bacteria; assay: (§2) Binding affinity to CutC (unknown origin) by CM5 sensor chip immobilization based surface plasmon resonance analysis
[11] = as §2; parameters: species or system Bacteria

| Compound | remaining at 2 h, 33 µM [1] [%] | IC50 [2] [µM] | EC50 [3] [µM] | also measured |
| --- | --- | --- | --- | --- |
| O=C(NC1CCCCC1CO)c1cc(F)cc2[nH]cnc12 (stereo unspecified) | > 90 | > 500 | > 1000 | – |
| Cc1ccc(-n2nc(NC3CCN(C(N)=O)CC3)cc2C)cc1 | > 90 | > 500 | > 1000 | – |
| O=C(NCc1nc(-c2ccccc2)n[nH]1)NC1CCC(O)CC1 (stereo unspecified) | > 90 | 49 | 79 | – |
| O=C(CCc1ccccc1OC(F)(F)F)NC1CCCCNC1=O (stereo unspecified) | > 90 | > 500 | > 1000 | – |
| Cn1c(N)nc2c(ncn2[C@@H]2O[C@H](CO)[C@@H](O)[C@H]2O)c1=O | > 90 | 110 | 175 | – |
| O=C(NC1CC1)C1CCN(Cc2nc3cc(F)ccc3o2)CC1 | > 90 | 2.4 | 5.4 | inhibition [4]: Dose-dependent effect; EC50 [5]: 38 µM; Activity [6]: Active; Activity [7]: inactive; Activity [8]: inactive; inhibition [9]: Active; Activity [10]: Dose-dependent effect; Kd [11]: 4.05 µM |
| C[N+](C)(C)CC=O [BETAINE ALDEHYDE] | – | 26 | – | – |
| CN1CCC(NC(=O)NCCNc2ccccn2)CC1 | > 90 | 199 | 354 | – |
| CC(C)Nc1cccc(C(=O)NCCCN2CCC(O)CC2)c1 | > 90 | 210 | 376 | – |
| CN1CC=C[C@H](O)C1 | – | – | 11 | EC50 [5]: 83.9 µM |
| Cc1cc(C(=O)NC2CCNCC2)no1 | > 90 | > 500 | > 1000 | – |
| O=C(Nc1ccc(N2CCOCC2)nc1)NC1CCCCNC1=O (stereo unspecified) | > 90 | 167 | 298 | – |
| COc1cc(CCNC(=O)NC2CCCCC2CO)ccc1F (stereo unspecified) | > 90 | 212 | 409 | – |
| O=C1NCCCCC1NC(=O)N1CCCc2cc(F)ccc21 (stereo unspecified) | > 90 | > 500 | > 1000 | – |
| CC(O)CNC(=O)NC1CCN(Cc2ccccn2)CC1 (stereo unspecified) | > 90 | 73 | 87 | – |
| O=S(=O)(NCC1CCCC1O)c1ccc2cn[nH]c2c1 (stereo unspecified) | > 90 | 301 | 488 | – |
| Cc1cccc(NC2CCN(C(=O)Nc3cn[nH]c3)CC2)n1 | > 90 | 85 | 143 | – |
